Measured values published in ChEMBL document CHEMBL5532690, “Antitubercular activity of 2-mercaptobenzothiazole derivatives targeting Mycobacterium tuberculosis type II NADH dehydrogenase” (RSC Med Chem, 2024).
Values after ≈ are worked out from the molar mass of the structure shown.

Columns and labels:
[1] = test system: Mycobacterium tuberculosis variant bovis; test: Antitubercular activity against Mycobacterium bovis BCG measured after 10 days by liquid broth microdilution assay; type: functional; conditions: 240 h, time 10 day
How it was run: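 Broth microdilution in 7H9 with 0.2% glycerol, 0.05% Tween 80 and 10% ADS. Mid-log cultures (OD600 0.4–0.6) were diluted to OD600 0.005 (1.0 × 10^6 CFU ml−1) and added to two-fold serial compound dilutions. Plates were incubated at 37 °C for 10 days and read visually. MIC was the lowest concentration with no turbidity.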

[2] = test system: Mycobacterium tuberculosis variant bovis; test: Antitubercular activity against Mycobacterium bovis BCG assessed as inhibition of intracellular ATP synthesis incubated for 24 hrs by BacTiter-Glo microbial cell viability assay; type: functional, organism-based
How it was run: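 Mid-log cultures were adjusted to OD600 0.05 and exposed to compounds at 37 °C for 24 h. BacTiter-Glo reagent was then added for 12 min and luminescence was read. H37Ra and BCG were grown in 7H9 with glycerol, Tween 80 and ADS. mc2 6230 was grown with tyloxapol plus methionine, leucine, arginine and pantothenate. Values are the mean of triplicates.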

SMILES	MIC90 [1]	IC50 [2]
O=C(CSc1nc2ccccc2c(=O)[nH]1)NC1CCCCC1	1 µg/mL (≈ 3.15 µM)	4.99 µg/mL (≈ 15.7 µM)
O=C(CSc1nc2c(ccc3ccccc32)s1)NC1CCCCC1	64 µg/mL (≈ 180 µM)	38 µg/mL (≈ 106 µM)
O=C(CSc1nc2c(Br)cc(C(F)(F)F)cc2s1)NC1CCCCC1	64 µg/mL (≈ 141 µM)	39.8 µg/mL (≈ 87.9 µM)
O=C(CSc1nc2c(Br)cc(F)cc2s1)NC1CCCCC1	4 µg/mL (≈ 9.92 µM)	13.5 µg/mL (≈ 33.5 µM)
O=C(CSc1nc2c(Br)cc(OC(F)(F)F)cc2s1)NC1CCCCC1	128 µg/mL (≈ 273 µM)	40.8 µg/mL (≈ 86.9 µM)
Cc1cc(C)c2nc(SCC(=O)NC3CCCCC3)sc2c1	4 µg/mL (≈ 12 µM)	13.4 µg/mL (≈ 40.2 µM)
O=C(CSc1nc2ccc(F)cc2s1)NC1CCCCC1	8 µg/mL (≈ 24.7 µM)	19.7 µg/mL (≈ 60.6 µM)
CC(C)c1ccc2nc(SCC(=O)NC3CCCCC3)sc2c1	4 µg/mL (≈ 11.5 µM)	9.89 µg/mL (≈ 28.4 µM)
O=C(CSc1nc2ccccc2s1)NC1CCCCC1	64 µg/mL (≈ 209 µM)	33.2 µg/mL (≈ 108 µM)
O=C(CSc1nc2ccc(OC(F)(F)F)cc2s1)NC1CCCCC1	128 µg/mL (≈ 328 µM)	30.4 µg/mL (≈ 77.9 µM)
O=C(CSc1nc2ccc([N+](=O)[O-])cc2s1)NC1CCCCC1	32 µg/mL (≈ 91.1 µM)	34.4 µg/mL (≈ 98 µM)
O=C(CSc1nc2ccc(Br)cc2s1)NC1CCCCC1	128 µg/mL (≈ 332 µM)	31.8 µg/mL (≈ 82.4 µM)
O=C(CSc1nc2ccc(C(F)(F)F)cc2s1)NC1CCCCC1	128 µg/mL (≈ 342 µM)	19.7 µg/mL (≈ 52.6 µM)
Cc1ccc2nc(SCC(=O)NC3CCCCC3)sc2c1	16 µg/mL (≈ 49.9 µM)	14.4 µg/mL (≈ 44.9 µM)
O=C(CSc1nc2ccc(Cl)cc2s1)NC1CCCCC1	64 µg/mL (≈ 188 µM)	32.9 µg/mL (≈ 96.4 µM)
CC(C)/N=c1\cc2n(-c3ccc(Cl)cc3)c3ccccc3nc-2cc1Nc1ccc(Cl)cc1 [CLOFAZIMINE]	0.25 µg/mL (≈ 0.528 µM)	–
NNC(=O)c1ccncc1 [ISONIAZID]	0.06 µg/mL (≈ 0.438 µM)	–
CO[C@H]1/C=C/O[C@@]2(C)Oc3c(C)c(O)c4c(O)c(c(/C=N/N5CCN(C)CC5)c(O)c4c3C2=O)NC(=O)/C(C)=C\C=C\[C@H](C)[C@H](O)[C@@H](C)[C@@H](O)[C@@H](C)[C@H](OC(C)=O)[C@@H]1C [RIFAMPIN]	0.03 µg/mL (≈ 0.0365 µM)	–
C=C(C)[C@H]1Cc2c(ccc3c2O[C@@H]2COc4cc(OC)c(OC)cc4[C@@H]2C3=O)O1 [ROTENONE]	> 64 µg/mL	–
